Bioassay records from PubChem.
ARFGAP1 inhibitor = inhibits rat ARF GTPase activating protein 1 | Arfgap1-stimulated ARF1 GTP hydrolysis, GDP FP detection | 360,000 compounds, 0.26% hits | Q62848 | AID 651572 | inhibition, % at 16.5 µM;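 active = inhibition above a per-plate limit, mean inhibition of low control wells plus 3 SD, cut at about 25% in these data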
Target sequence (Q62848 1-136 limits assumed): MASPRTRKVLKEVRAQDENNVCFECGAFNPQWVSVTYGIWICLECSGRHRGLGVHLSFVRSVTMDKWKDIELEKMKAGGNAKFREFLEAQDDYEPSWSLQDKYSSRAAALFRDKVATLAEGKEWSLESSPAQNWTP
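Material: truncated rat Arfgap1 GAP domain; Incubation: compound-enzyme preincubation 20 min, reaction 120 min, detection 60 min, 25 °C; Read-out: percent inhibition of Arfgap1-stimulated GTP hydrolysis; Technique: FP, GDP Alexa 633 tracer displaced from anti-GDP antibody, 620/688 nm; Controls: No-Arfgap1 wells (100%) versus DMSO full-reaction wells (0%); Replication: single well per compound.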
CSN deneddyl inh = CSN deneddylation inhibition | Q92905 | Purified CSN, SCF-Nedd8-OG deneddylation, fluorescence polarization | inhibition, % at 12.5 µM | 360,000 compounds, 0.38% hits | AID 651999;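 active = pattern-corrected inhibition above about 35%, with an unprinted fluorescence ratio check between 0.5 and 1.5, limit read from the data, passing the limit was not always enough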
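Test system: Human Csn5 produced in HEK293T cells | Compound: 12.5 µM single point | Times: 90 min, room temperature | Signal: Fluorescence polarization readout | Read-out basis: % inhibition of substrate cleavage by Csn5 | Controls: no-enzyme wells high, enzyme-with-substrate wells low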
HNF4A DNA FP = change in binding of human HNF4 alpha to DNA. P41235. HNF4a-FITC DNA binding, fluorescence polarization, 1 h. activity change, % at 10 µM. 360,000 compounds, 0.3% hits. AID 1224865; in the data active = activity change above about 30%, passing the limit was not always enough
Target sequence (P41235 whole entry, looked up): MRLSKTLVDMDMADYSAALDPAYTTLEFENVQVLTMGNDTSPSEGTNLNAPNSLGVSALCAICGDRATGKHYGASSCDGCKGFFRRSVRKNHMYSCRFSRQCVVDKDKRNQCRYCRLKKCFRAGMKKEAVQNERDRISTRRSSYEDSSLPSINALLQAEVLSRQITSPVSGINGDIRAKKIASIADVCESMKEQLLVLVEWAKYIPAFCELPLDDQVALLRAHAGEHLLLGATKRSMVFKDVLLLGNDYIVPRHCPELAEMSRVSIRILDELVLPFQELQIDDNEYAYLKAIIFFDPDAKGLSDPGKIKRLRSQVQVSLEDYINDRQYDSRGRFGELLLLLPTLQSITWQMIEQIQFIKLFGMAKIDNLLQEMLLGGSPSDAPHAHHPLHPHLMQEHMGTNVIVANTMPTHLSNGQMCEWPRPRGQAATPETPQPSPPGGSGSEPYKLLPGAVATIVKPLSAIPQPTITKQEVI
ASAP1 GAP inh = inhibitors of human ASAP1 ArfGAP activity. Q9ULH1. ASAP1-stimulated ARF1 GTP hydrolysis, GDP FP detection. inhibition, % at 16.5 µM. 360,000 compounds, 0.19% hits; in the data active = inhibition above about 25%
ASAP1 GAP conf = ASAP1 inhibition confirmed; shares compounds with ASAP1 GAP inh; ASAP1-stimulated Arf1 GTPase, GDP fluorescence polarization; inhibition, % at 16.5 µM; 620 compounds, 37% hits;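 active = mean inhibition over triplicates exceeds the hit threshold derived for the earlier primary screening run, cut at about 25% in these data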
ARFGAP1 confirm = rat ARFGAP1 inhibition, confirmed. shares compounds with ARFGAP1 inhibitor. ARFGAP1-stimulated ARF1 GTP hydrolysis, GDP tracer FP. inhibition, % at 16.5 µM. 890 compounds, 30% hits. AID 651608;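 active = average inhibition over triplicates above the hit cutoff set in the earlier primary screen, cut at about 25% in these data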
Numbers stand for hits; . = inactive; / = no result shown. A selection: hits, their analogues and other compounds. The true share with any hit is near 0.95%.

SMILES	ARFGAP1 inhibitor	CSN deneddyl inh	HNF4A DNA FP	ASAP1 GAP inh	ASAP1 GAP conf	ARFGAP1 confirm
Cc1ccc(S(=O)(=O)N2C[C@H]3N(C(=O)OC(C)C)N(C(=O)OC(C)C)C[C@H](OC(=O)NCc4ccco4)[C@@]3(O)C2)cc1	.	.	.	.	/	/
Clc1cccc(Cl)c1CON/C=N/c1ncnc2sccc12	86	.	.	93	67	66
O=C(NCc1ccncc1)C(=O)N/N=C/c1ccc(OCc2ccccc2)cc1	58	.	.	31	41	99
Cc1[nH][nH]c(=O)c1C(c1ccc(-c2cccc(C(=O)O)c2)o1)c1c(C)[nH][nH]c1=O	31	.	.	26	.	.
CCOc1ccccc1/C=C/c1onc(C)c1S(=O)(=O)N1CCC(C(=O)NC(C)(C)C)CC1	.	.	.	.	/	/
C=CCNc1nc(NCCCN2CCCC2=O)c2sc(-c3ccccc3)cc2n1	60	.	.	38	.	.
O=C(COC(=O)c1ccccc1)NC12CC3CC(CC(C3)C1)C2	.	.	.	.	/	/
Cc1ccccc1/C=N/Nc1ccnc2cc(Cl)ccc12	92	.	.	50	94	149
Oc1cccc2oc(=S)[nH]c12	.	.	.	.	/	/
O=C(CSc1ccccc1)Nc1ccc(-c2nc3ccccc3[nH]2)cc1	45	.	.	57	57	59
COc1ccc(NC(=S)NCCc2ccccc2)c(OC)c1	.	.	.	.	/	/
Oc1ccccc1C=NNC(=S)NN=Cc1ccccc1O	55	.	.	32	58	71
O=C(NCc1ccc(F)cc1)c1cc(C2CCCCN2S(=O)(=O)Cc2ccccc2)on1 (stereo not drawn)	.	.	.	.	/	/
COC(=O)Cn1cc(/C=N/NC(=O)COc2cccc3cccnc23)c2ccccc21	29	.	.	36	34	31
COc1ccc2c(c1)CC/C(=C\c1ccc(OC)c(Cn3nc(C)cc3C)c1)C2=O	29	.	.	46	56	.
Oc1c(C=Nc2cccnc2)sc2ccccc12	.	.	.	.	/	/
CCOC(=O)c1ccc(-n2c(CN3CCC(O)CC3)nc3ccc([N+](=O)[O-])cc3c2=O)cc1	.	.	.	.	/	/
COc1cc2c3nnc(-c4ccc(F)cc4)c-3cn(Cc3ccccc3F)c2cc1OC	152	.	.	58	83	172
O=C(/C=C\c1cn(-c2ccccc2)nc1-c1ccccc1)Nc1nccs1	50	.	.	50	32	72
CC(C)(C)c1ccc(C#C[C@@H]2C=C[C@H]3OC(=O)CC/C=C/CCC(=O)OC[C@H]3O2)cc1	.	/	/	.	/	/
CNc1ncnc2c1ncn2[C@H]1CN(Cc2ccc(-c3ccccc3)cc2)C[C@@H](CO)O1	.	.	.	.	/	/
CC(=O)C1CCC2C3CC(C)=C4CC(O)CCC4(C)C3CCC12C (stereo not drawn)	.	.	.	.	/	/
CCn1c(C)c(C(=O)c2ccccc2)c(C#N)c1C(=O)O	.	.	.	.	/	/
CC(=O)Nc1ccc(C(=O)Nc2nc(-c3cccnc3)cs2)cc1	26	.	.	29	52	39
O=[N+]([O-])c1ccc(C=NNC(=S)Nc2ccc(F)cc2)cc1	.	.	.	.	/	/
SMILES	ARFGAP1 inhibitor	CSN deneddyl inh	HNF4A DNA FP	ASAP1 GAP inh	ASAP1 GAP conf	ARFGAP1 confirm
CCN(CC)CCOC(=O)c1ccc(NC(=O)c2cn(-c3ccccc3)nc2-c2cccs2)cc1	25	.	.	40	44	61
Clc1ccc2c(N/N=C/c3ccc(Br)cc3)ccnc2c1	69	.	.	50	65	96
COc1ccc(C(=O)Nc2ccc3nc(N4CCN(C)CC4)cc(C)c3c2)c(OC)c1	50	.	.	37	66	71
COc1ccc(C2C(C(=O)c3ccccc3)N3c4ccccc4C=CC3C2[N+](=O)[O-])cc1 (stereo not drawn)	27	37	.	29	.	.
COc1cc(C(CC(=O)Nc2cccc(C)n2)N2Cc3ccccc3C2=O)cc(OC)c1OC (stereo not drawn)	.	.	.	.	/	/
COC(=O)[C@H](C)[C@@H]1C[C@@]1(C)[C@@H](NC(=O)OCc1ccccc1)c1ccccc1	.	.	.	.	/	/
COc1ccc(NC(=O)Cn2nnc(-c3ccccc3NC(=O)c3ccco3)n2)cc1	.	.	.	.	/	/
CCCn1c(N)c(N(CCOC)C(=O)c2cccc(Cl)c2)c(=O)[nH]c1=O	.	.	.	.	/	/
Cc1cc(C(=O)NC2Cc3ccccc3C2)c(C)o1	.	.	.	.	/	/
COC(=O)c1ccc(N2CCN(c3ccccc3)CC2)nc1	.	.	.	.	/	/
COc1ccc(-c2cc(-c3ccc(OC)c(OC)c3)n[nH]2)c(O)c1	31	.	.	38	34	37
O=[N+]([O-])c1ccc(C=NNC(=S)NN=Cc2ccc([N+](=O)[O-])cc2)cc1	25	.	.	74	164	182
Oc1ccccc1C=NNc1nc2ccccc2s1	.	.	.	.	/	/
Cc1cc(C)c2nc(N3C(=O)C(O)=C(C(=O)c4ccco4)C3c3cccc(O)c3)sc2c1 (stereo not drawn)	25	.	.	26	39	39
N#Cc1ccccc1S(=O)(=O)N1CCN(C(=O)[C@H](Cc2ccccc2)NC(=O)c2ccco2)CC1	.	.	.	.	/	/
C[C@H]1CN([C@@H](C)CO)C(=O)c2cc(NC(=O)C3CCCCC3)ccc2O[C@H]1CN(C)C(=O)Nc1ccc2c(c1)OCO2	.	.	.	.	/	/
C[C@@H]1CC2=C(C(=O)OC(C)(C)O2)[C@H](c2ccc(F)cc2)O1	.	.	.	.	/	/
COc1ccccc1/C=N\Nc1cn[nH]c(=O)c1Cl	28	.	.	26	.	.
COc1cc(/C=N/NC(=O)c2ccc(O)cc2)ccc1OCC(=O)Nc1cccc([N+](=O)[O-])c1	71	.	.	30	42	75
COc1cc(NC(=O)c2cc3c(C)nc4ccccc4c3o2)cc(OC)c1OC	47	.	.	33	69	52
O=C(O)CCn1nnc(-c2ccccc2)n1	.	.	.	.	/	/
COc1cc(/C=N/Nc2nc(Nc3ccccc3)nc(-n3nc(C)cc3C)n2)cc(OC)c1OC	.	.	.	.	/	/
CC(C)c1ccccc1NC(=O)Nc1nc(C(N)Cc2ccc(C(F)(F)F)cc2)cs1 (stereo not drawn)	.	.	.	.	/	/
CSc1ccc(CN2CCC(C)(Oc3ccc(-n4ccnc4)cc3)C2)cc1 (stereo not drawn)	.	.	.	.	/	/
COc1cc2c3nnc(-c4ccccc4)c-3cn(Cc3ccccc3F)c2cc1OC	36	/	/	58	116	36
N#Cc1ccc(-c2ccc(OCC(=O)NCC(=O)Nc3ccc(F)c(F)c3F)cc2)cc1	58	.	.	37	51	80
Cc1cc2oc3cc(NCCC4CCCN4C)ccc3c(=O)c2cc1C (stereo not drawn)	31	.	.	28	38	30
